# Many of the other results were omitted from the sample, so hits are more common in it than they were.
# A1 apoptosis 2 – A1 inhibitors via caspase activation, primary screen, cell-based, luminescence, HTS, two replicates; MEF A1-2A-BIM cells, caspase-Glo luminescence, 3 h; percent of clofoctol response, DMSO zero; caspase activation, % (test concentration not listed); 24,000 tested, under 10 active; AID 2465, 2010; in the data active = caspase activation above about 5.9%
#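 system = A1-2A-BIM-expressing MEF cells | quantity = 2500 MEF cells/well | dosing = 50 nL compound per well, pinned | schedule = overnight cell settling, then 3 h compound exposure, 37 °C | signal = luminescence from DEVD-luciferin Caspase-Glo reagent, 1:1 in 50 mM HEPES, 1 h RT | read-out = Caspase-3/7 activation, seen as rise in luminescence signal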
# T cruzi intra – inhibitors of intracellular Trypanosoma cruzi, primary screen, cell-based, plate reader, single point, set 2. activity score (inhibition), % at 5.01 µM. AID 651903, 2012. intracellular Trypanosoma cruzi in host cells. 4.9% of 22,000 active; in the data active = activity score above about 55%;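 also: parasites and compound incubated about four days before reading; 0% = median of neutral control wells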
# INS-1E rescue – protection of INS-1E cells from cytokine death, primary screen, ATP luminescence, single point | 0.1% of 20,000 active | INS-1E cytokine-induced death, 48 h; normalised: neutral wells 0, positive control 100 | protection from cytokine-induced ATP loss, % at 10 µM;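 active = mean replicate protection from cytokine-induced ATP loss at least 50% and at least 75% of replicates each reaching 50%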
#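 Assay system: INS-1E rat insulinoma cells. Amount: 8000 cells per well. Medium: phenol-red-free RPMI with 5% fetal bovine serum. Reagent: IL-1β, TNF-α and IFN-γ cytokine mix. Doses: one compound concentration, pin transfer. Schedule: 48 h co-treatment, 10 min post-lysis read. Detection: CellTiter-Glo luminescence measuring cellular ATP.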
# Starred values were filed as active, the others as inactive; / = no result shown.
SMILES,A1 apoptosis 2,T cruzi intra,INS-1E rescue
C[C@@H]1CN([C@H](C)CO)C(=O)c2cccc(NC(=O)Nc3ccccc3)c2O[C@H]1CN(C)Cc1ccc(C(=O)O)cc1,0,-14,10
C[C@@H]1CN([C@@H](C)CO)C(=O)Cc2cc(NC(=O)Nc3cccc4ccccc34)ccc2O[C@@H]1CN(C)Cc1ccc(-c2ccccc2)cc1,/,50,1
C[C@@H]1CCCCO[C@@H](CN(C)Cc2ccncc2)[C@@H](C)CN([C@@H](C)CO)C(=O)c2cc(NC(=O)Nc3ccc(C(F)(F)F)cc3)ccc2O1,0,/,/
C[C@@H]1CN([C@@H](C)CO)C(=O)c2cc(NC(=O)Cc3cn(C)c4ccccc34)ccc2O[C@@H]1CN(C)C(=O)Nc1ccc(C(F)(F)F)cc1,/,8,-6
C[C@@H]1CN([C@H](C)CO)C(=O)Cc2cc(NS(=O)(=O)c3ccccc3)ccc2O[C@H]1CN(C)C,-1,-8,-9
C[C@H]1CN([C@@H](C)CO)C(=O)Cc2cc(NC(=O)Nc3cccc4ccccc34)ccc2O[C@H]1CN(C)Cc1ccc(Oc2ccccc2)cc1,/,26,-21
O=C(Nc1ccccc1)C1=C[C@H](c2ccc3c(c2)Cc2ccccc2-3)C[C@H](OCc2ccc(CO)cc2)O1,-2,/,/
C[C@H]1CN([C@@H](C)CO)C(=O)CCCn2nncc2CO[C@H]1CN(C)Cc1ccc(Oc2ccccc2)cc1,-1,-14,/
C[C@H]1CN([C@@H](C)CO)C(=O)Cc2cc(NC(=O)Nc3ccc(F)cc3)ccc2O[C@H]1CN(C)Cc1ccccc1,1,25,-10
COc1ccc(NC(=O)N(C)C[C@@H]2OCCCC[C@H](C)Oc3ccc(NS(=O)(=O)c4ccc(F)cc4)cc3C(=O)N([C@H](C)CO)C[C@H]2C)cc1,1,/,/
COc1cccc(S(=O)(=O)N(C)C[C@@H]2Oc3ncc(C#Cc4cccc(F)c4)cc3C(=O)N([C@H](C)CO)C[C@@H]2C)c1,/,65*,/
C[C@H]1CN([C@@H](C)CO)C(=O)c2cccc(NC(=O)c3ccncc3)c2O[C@H]1CN(C)C(=O)Nc1ccccc1,0,79*,4
O=C(N/N=C/c1ccc(-n2ccnc2)cc1)c1ccccn1,-9,7,-2
C[C@@H]1CN([C@@H](C)CO)C(=O)c2cc(NS(=O)(=O)c3cccs3)ccc2O[C@H]1CN(C)Cc1ccc(C(=O)Nc2ccccc2N)cc1,2,14,-5
COc1ccc(CN(C)C[C@H]2Oc3c(NC(=O)c4ccncc4)cccc3C(=O)N([C@@H](C)CO)C[C@@H]2C)cc1,-2,83*,-2
C[C@H]1CCCCO[C@@H](CN(C)C(=O)Nc2ccccc2)[C@@H](C)CN([C@@H](C)CO)C(=O)c2cc(NC(=O)Nc3cccc4ccccc34)ccc2O1,1,/,/
COc1ccc(S(=O)(=O)Nc2ccc3c(c2)CC(=O)N([C@@H](C)CO)C[C@@H](C)[C@@H](CN(C)Cc2ccc(C(F)(F)F)cc2)O3)cc1,-1,80*,-26
COc1ccc(S(=O)(=O)Nc2ccc3c(c2)CC(=O)N([C@H](C)CO)C[C@@H](C)[C@H](CN(C)CC2CCCCC2)O3)cc1,-1,59*,-9
C[C@@H]1CCCCO[C@@H](CN(C)Cc2ccccc2)[C@H](C)CN([C@@H](C)CO)C(=O)c2cc(NC(=O)Nc3cccc4ccccc34)ccc2O1,-1,/,/
C[C@@H]1CN([C@H](C)CO)C(=O)c2cc(NC(=O)Nc3ccc(F)cc3)ccc2O[C@@H](C)CCCCO[C@H]1CN(C)C(=O)Nc1ccc(C(F)(F)F)cc1,0,/,/
C[C@H](CO)N1C[C@H](C)[C@H](CN(C)C(=O)Nc2ccccc2)Oc2ncc(C#Cc3ccccc3)cc2C1=O,-1,-5,/
C[C@@H]1CN([C@@H](C)CO)C(=O)Cc2cc(NC(=O)C3CC3)ccc2O[C@@H]1CN(C)Cc1ccc(C(=O)Nc2ccccc2N)cc1,/,58*,-8
Cc1ccc(S(=O)(=O)N(C)C[C@@H]2Oc3c(NC(=O)Nc4ccc(C(F)(F)F)cc4)cccc3C(=O)N([C@@H](C)CO)C[C@@H]2C)cc1,/,-1,-26
C[C@@H]1CCCCO[C@@H](CN(C)S(=O)(=O)c2ccc(Cl)cc2)[C@@H](C)CN([C@H](C)CO)C(=O)c2cc(NS(C)(=O)=O)ccc2O1,/,7,-5
C[C@@H]1CN([C@H](C)CO)C(=O)c2cccc(NC(=O)c3nc4ccccc4s3)c2O[C@H]1CN(C)Cc1ccc(C(F)(F)F)cc1,/,62*,-60
SMILES,A1 apoptosis 2,T cruzi intra,INS-1E rescue
COc1ccc(NC(=O)N(C)C[C@H]2Oc3c(NS(=O)(=O)c4ccc(C)cc4)cccc3C(=O)N([C@H](C)CO)C[C@@H]2C)cc1,/,6,8
Cc1ccc(S(=O)(=O)Nc2ccc3c(c2)C(=O)N([C@H](C)CO)C[C@H](C)[C@H](CN(C)C(=O)Nc2ccc(C(F)(F)F)cc2)O3)cc1,1,-2,/
Cc1ccc(S(=O)(=O)Nc2ccc3c(c2)CC(=O)N([C@H](C)CO)C[C@@H](C)[C@H](CN(C)Cc2ccc(C(=O)O)cc2)O3)cc1,/,-26,3
C[C@@H]1CN([C@H](C)CO)C(=O)Cc2cc(NC(=O)Nc3cccc4ccccc34)ccc2O[C@H]1CN(C)Cc1ccccc1,/,79*,-7
C[C@@H]1CCCCO[C@@H](CN(C)C(=O)NC2CCCCC2)[C@@H](C)CN([C@H](C)CO)C(=O)c2cc(NC(=O)Nc3ccc(C(F)(F)F)cc3)ccc2O1,1,72*,-1
COc1ccc(NC(=O)Nc2cccc3c2O[C@H](CN(C)Cc2ccccc2)[C@H](C)CN([C@H](C)CO)C3=O)cc1,0,-33,-11
C[C@@H]1CN([C@@H](C)CO)C(=O)CCCn2nncc2CO[C@H]1CN(C)S(=O)(=O)c1ccc(Oc2ccccc2)cc1,0,8,/
C[C@@H]1CN([C@H](C)CO)C(=O)c2cccc(NC(=O)CCCCCC(=O)Nc3ccccc3N)c2O[C@@H]1CN(C)S(=O)(=O)c1ccc(F)cc1,/,61*,-8
C[C@@H]1CCCCO[C@H](CN(C)C(=O)Nc2ccc(F)cc2)[C@@H](C)CN([C@@H](C)CO)C(=O)c2cc(NC(=O)CCCN(C)C)ccc2O1,0,/,/
C[C@@H]1CN([C@H](C)CO)C(=O)Cc2cc(NS(=O)(=O)c3ccccc3)ccc2O[C@@H]1CN(C)Cc1ccc(-c2ccccc2)cc1,2,71*,-26
C[C@@H]1CN([C@H](C)CO)C(=O)Cc2cc(NC(=O)Nc3ccccc3)ccc2O[C@@H]1CN(C)CC1CC1,-1,/,/
Cc1cc(C(=O)Nc2cccc3c2O[C@H](CN(C)Cc2ccc(C(F)(F)F)cc2)[C@H](C)CN([C@@H](C)CO)C3=O)n(C)n1,-2,-4,-3
C[C@H](CO)N1C[C@H](C)[C@H](CN(C)Cc2ccc(Cl)c(Cl)c2)Oc2c(NC(=O)c3ccc(-c4nccs4)cc3)cccc2C1=O,/,60*,-41
